Bridges are numbered along the chain shown (N, C = ends). Where no end group is shown, it is not given here.
Key:
[1] = Thioflavin T kinetic assay of amyloid formation; format: physicochemical; conditions: 16 μM peptide, 32 μM ThT, pH 7.4, 25°C, one week (seven days)
Method in brief: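 HFIP peptide stocks, quantified by A280, were lyophilized 24 hrs and resuspended in 10 mM phosphate, 140 mM KCl, pH 7.4, with 32 μM thioflavin T. Peptide was 16 μM in the main assays and 100 μM in the supplementary set. Run at 25°C without shaking, triplicate wells. Fluorescence read at ex 450/em 485 nm every ten minutes. T50 is the time to half-maximal ThT fluorescence.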

[2] = Cytotoxicity dose response, statements of the text not split by assay; format: cell-based; conditions: rat
[3] = Ion mobility mass spectrometry, collision cross sections; format: physicochemical; conditions: for CCS, 1^+2 ion: charge +2, 100 mM ammonium acetate pH 7.5
Method in brief: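 Lyophilized peptide dissolved in DMSO at 3.2 mM, held 24 hrs at room temperature, then diluted 100-fold in 100 mM ammonium acetate pH 7.5 and directly infused for ion-mobility MS. m/z 350-5000 calibrated with cesium iodide. CCS calibrated daily with polyethylene oxide and tryptic cytochrome c peptides. TWCCS N2→He derived from reduced mobilities in nitrogen using helium calibrant values. Triplicate runs on different days.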

[4] = monomer, TWCCS N2→He, triplicate on different days

| Compound | Increase in ThT fluorescence over the time course of the study [1] | EC50 at 24 h [2] | CCS, 2^+4 ion ([3]; dimer, charge +4, triplicate on different days) | CCS, 2^+5 ion, second conformation ([3]; dimer, charge +5, lower line of the two conformations, triplicate) | CCS, 1^+2 ion [3, 4] | CCS, 1^+3 ion ([3]; monomer, charge +3, TWCCS N2→He, triplicate on different days) | CCS, 1^+4 ion, second (compact) conformation ([3]; monomer, charge +4, lower line of the two conformations, triplicate) |
| --- | --- | --- | --- | --- | --- | --- | --- |
| CC[C@H](C)[C@H](NC(=O)[C@H](C)NC(=O)CNC(=O)[C@H](Cc1ccccc1)NC(=O)[C@H](CC(N)=O)NC(=O)[C@H](CC(N)=O)NC(=O)[C@H](CO)NC(=O)[C@H](CO)NC(=O)[C@H](Cc1c[nH]cn1)NC(=O)[C@@H](NC(=O)[C@H](CC(C)C)NC(=O)[C@H](Cc1ccccc1)NC(=O)[C@H](CC(N)=O)NC(=O)[C@H](C)NC(=O)[C@H](CC(C)C)NC(=O)[C@H](CCCNC(=N)N)NC(=O)[C@H](CCC(N)=O)NC(=O)[C@@H](NC(=O)[C@H](C)NC(=O)[C@@H]1CSSC[C@H](NC(=O)[C@@H](N)CCCCN)C(=O)N[C@@H](CC(N)=O)C(=O)N[C@@H]([C@@H](C)O)C(=O)N[C@@H](C)C(=O)N[C@@H]([C@@H](C)O)C(=O)N1)[C@@H](C)O)C(C)C)C(=O)N[C@@H](CC(C)C)C(=O)N[C@@H](CO)C(=O)N[C@@H](CO)C(=O)N[C@H](C(=O)N[C@@H](CC(N)=O)C(=O)N[C@H](C(=O)NCC(=O)N[C@@H](CO)C(=O)N[C@@H](CC(N)=O)C(=O)N[C@H](C(=O)N[C@@H](Cc1ccc(O)cc1)C(N)=O)[C@@H](C)O)C(C)C)[C@@H](C)O [hIAPP, human islet amyloid polypeptide] | showed an increase in ThT fluorescence | 27 to 48.1 µM | 864.0 ± 9.9 Å^2 | 863.0 ± 21.1 Å^2 | 544.7 ± 4.6 Å^2 | 551.1 ± 8.1 Å^2 | 552.9 ± 12.2 Å^2 |
| IAPPA25P S28P: an A25P S28P analog of IAPP (KCNTATCATQRLANFLVHSSNNFGPILPSTNVGSNTY; disulfide 2-7; not fully specified (C-terminus); ends not checked; UniProt P10997 34-70, looked up, variant A25P S28P) | showed no increase in ThT fluorescence | – | – | – | 550.5 ± 3.8 Å^2 | – | – |

Source: paper PMC7699308 (Biochemistry, 2020)
